{"source": "ChEMBL document CHEMBL3232963", "about": "“Discovery of a potent and selective α3β4 nicotinic acetylcholine receptor antagonist from an α-conotoxin synthetic combinatorial library” (J Med Chem, 2014)", "key": {"[1]": {"target": "T1, Neuronal acetylcholine receptor; alpha3/beta4 (Rattus norvegicus, UniProt P04757+P12392)", "T1 sequence (P04757 whole entry)": "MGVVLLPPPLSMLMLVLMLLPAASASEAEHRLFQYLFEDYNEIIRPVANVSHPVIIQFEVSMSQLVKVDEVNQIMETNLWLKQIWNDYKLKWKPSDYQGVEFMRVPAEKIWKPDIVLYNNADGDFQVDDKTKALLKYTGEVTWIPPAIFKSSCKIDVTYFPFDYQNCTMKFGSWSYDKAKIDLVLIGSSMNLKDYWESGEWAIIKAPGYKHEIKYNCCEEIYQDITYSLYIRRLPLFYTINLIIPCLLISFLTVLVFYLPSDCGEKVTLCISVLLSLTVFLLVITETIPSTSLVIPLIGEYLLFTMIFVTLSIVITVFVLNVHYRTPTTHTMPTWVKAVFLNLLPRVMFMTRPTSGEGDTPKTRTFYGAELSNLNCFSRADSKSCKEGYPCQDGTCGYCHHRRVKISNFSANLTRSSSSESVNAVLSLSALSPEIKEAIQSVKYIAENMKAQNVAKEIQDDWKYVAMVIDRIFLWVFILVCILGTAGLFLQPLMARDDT", "T1 sequence (P12392 whole entry)": "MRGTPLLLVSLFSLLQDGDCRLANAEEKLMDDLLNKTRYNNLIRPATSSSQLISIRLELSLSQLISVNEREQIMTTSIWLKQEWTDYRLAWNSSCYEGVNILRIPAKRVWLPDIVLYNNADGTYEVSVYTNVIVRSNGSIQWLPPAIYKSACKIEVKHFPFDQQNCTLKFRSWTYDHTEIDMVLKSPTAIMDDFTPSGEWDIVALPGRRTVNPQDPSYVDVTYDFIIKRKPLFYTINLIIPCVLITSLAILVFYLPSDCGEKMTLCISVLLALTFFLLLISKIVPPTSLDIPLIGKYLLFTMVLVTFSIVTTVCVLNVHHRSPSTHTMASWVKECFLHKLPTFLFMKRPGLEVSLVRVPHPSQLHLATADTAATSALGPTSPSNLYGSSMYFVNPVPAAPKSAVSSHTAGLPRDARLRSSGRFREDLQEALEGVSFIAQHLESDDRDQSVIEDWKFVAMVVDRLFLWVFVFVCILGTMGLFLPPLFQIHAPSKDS", "experiment": "Antagonist activity at rat alpha3beta4 nAChR expressed in HEK293 cells assessed as inhibition of epibatadine-induced effect after 30 mins by fluorescent membrane potential assay", "type": "cell-based", "outline": "(§1)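 Stably transfected HEK293 lines (KXα3β4R2, KXα3β2R2, KXα4β2R2; rat subunits) grown in DMEM/10% FBS with G-418, plated 24 h before assay. Cells washed with HBSS, peptide added, then membrane potential blue dye, 30 min at 37 °C. Fluorescence (ex 565/em 530 nm) read up to 60 s after epibatidine to 0.1 μM. IC50 from maximal responses across concentrations; n = 4.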"}, "[2]": {"target": "Neuronal acetylcholine receptor; alpha3/beta4 (Rattus norvegicus) (UniProt P04757+P12392)", "experiment": "Antagonist activity at rat alpha3beta4 nAChR expressed in HEK293 cells assessed as inhibition of epibatadine-induced effect at 10 uM after 30 mins by fluorescent membrane potential assay relative to mecamylamine", "type": "cell-based", "outline": "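Rat α3β4 nAChR stably expressed in HEK293 cells; crude, SPE-desalted individual peptides tested at 10 μM in HBSS with membrane potential blue dye, 30 min at 37 °C. Fluorescence change read after epibatidine (0.1 μM). Percent inhibition set against 10 μM mecamylamine taken as 100%.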"}, "[3]": {"target": "T1, Neuronal acetylcholine receptor; alpha3/beta4", "experiment": "Displacement of [3H]epibatadine from rat alpha3beta4 nAChR expressed in HEK293 cells after 2 hrs by betaplate counting analysis", "type": "cell-based", "outline": "(§2)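 Membranes from HEK293 cells stably expressing α3β4 or α4β2 nAChR, homogenised in 50 mM Tris pH 7.4 and washed by centrifugation. Incubated 2 h at room temperature with peptide and 0.31 nM [3H]epibatidine; filtered on PEI-soaked glass fibre, counted. Nonspecific binding with 0.1 μM unlabeled epibatidine. Ki by Cheng–Prusoff from IC50.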"}, "[4]": {"target": "Neuronal acetylcholine receptor; alpha4/beta2 (Rattus norvegicus) (UniProt P09483+P12390)", "experiment": "Displacement of [3H]epibatadine from rat alpha4beta2 nAChR expressed in HEK293 cells up to 10 uM after 2 hrs by betaplate counting analysis", "type": "cell-based", "outline": "as §2"}, "[5]": {"target": "Neuronal acetylcholine receptor; alpha3/beta2 (Rattus norvegicus, UniProt P04757+P12390)", "sequence (P04757 whole entry)": "as the sequence (P04757 whole entry) above", "sequence (P12390 whole entry)": "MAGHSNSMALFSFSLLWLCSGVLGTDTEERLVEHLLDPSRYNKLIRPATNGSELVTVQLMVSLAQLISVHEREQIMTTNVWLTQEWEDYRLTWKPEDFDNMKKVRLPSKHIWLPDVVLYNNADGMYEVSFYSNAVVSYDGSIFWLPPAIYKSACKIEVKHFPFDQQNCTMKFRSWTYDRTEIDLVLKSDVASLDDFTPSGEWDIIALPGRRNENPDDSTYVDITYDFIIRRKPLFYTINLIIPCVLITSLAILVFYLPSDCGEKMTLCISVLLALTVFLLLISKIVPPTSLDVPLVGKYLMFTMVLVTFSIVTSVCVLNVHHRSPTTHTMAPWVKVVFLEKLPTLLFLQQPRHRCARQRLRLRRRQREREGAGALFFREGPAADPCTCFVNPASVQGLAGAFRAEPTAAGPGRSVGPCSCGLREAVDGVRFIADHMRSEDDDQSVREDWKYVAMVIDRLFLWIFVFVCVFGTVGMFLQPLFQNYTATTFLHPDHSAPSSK", "experiment": "Antagonist activity at rat alpha3beta2 nAChR expressed in HEK293 cells assessed as inhibition of epibatadine-induced effect after 30 mins by fluorescent membrane potential assay", "type": "cell-based", "outline": "as §1"}, "[6]": {"target": "Neuronal acetylcholine receptor; alpha4/beta2 (Rattus norvegicus, UniProt P09483+P12390)", "sequence (P09483 whole entry)": "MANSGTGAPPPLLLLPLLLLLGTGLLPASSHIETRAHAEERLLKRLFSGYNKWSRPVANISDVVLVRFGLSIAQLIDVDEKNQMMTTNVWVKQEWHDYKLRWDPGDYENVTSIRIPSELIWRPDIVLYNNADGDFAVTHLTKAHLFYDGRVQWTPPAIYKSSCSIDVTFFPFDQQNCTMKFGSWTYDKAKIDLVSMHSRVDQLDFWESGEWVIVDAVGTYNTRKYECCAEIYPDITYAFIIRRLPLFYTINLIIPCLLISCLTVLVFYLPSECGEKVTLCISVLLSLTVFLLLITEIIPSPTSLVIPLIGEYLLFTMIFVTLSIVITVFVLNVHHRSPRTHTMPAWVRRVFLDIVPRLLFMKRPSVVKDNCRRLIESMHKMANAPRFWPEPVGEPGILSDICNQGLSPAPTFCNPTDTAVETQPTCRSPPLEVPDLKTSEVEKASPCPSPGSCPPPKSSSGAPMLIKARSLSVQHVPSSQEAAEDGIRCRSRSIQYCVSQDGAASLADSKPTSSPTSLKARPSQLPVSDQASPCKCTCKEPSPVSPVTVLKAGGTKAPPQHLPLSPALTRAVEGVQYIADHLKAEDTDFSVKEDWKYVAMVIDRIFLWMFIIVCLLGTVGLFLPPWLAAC", "sequence (P12390 whole entry)": "as the sequence (P12390 whole entry) above", "experiment": "Antagonist activity at rat alpha4beta2 nAChR expressed in HEK293 cells assessed as inhibition of epibatadine-induced effect after 30 mins by fluorescent membrane potential assay", "type": "cell-based", "outline": "as §1"}, "[7]": {"target": "T1, Neuronal acetylcholine receptor; alpha3/beta4", "experiment": "Inhibition of rat alpha3beta4 nAChR expressed in Xenopus laevis oocytes by voltage clamp technique", "type": "cell-based", "outline": "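Oocytes expressing α3 chimera/β4 nAChR, voltage-clamped at ~22 °C. Concentrations below 1 μM perfused, with 1 s ACh pulses every 1 min; 1 μM and above given as a 5 min static bath. Lowest concentration tested 10 nM. IC50 from a concentration–response curve with top and bottom fixed at 100 and 0; n = 3–5 oocytes per concentration.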"}, "HEK293": {"tested_on": "HEK293", "experiment": "Selectivity ratio of IC50 for rat alpha3beta4 nAChR expressed in HEK293 cells to IC50 for rat alpha3beta2 nAChR expressed in HEK293 cells", "type": "cell-based"}, "[8]": {"target": "Neuronal acetylcholine receptor; alpha3/beta4 (Homo sapiens, UniProt P30926+P32297)", "sequence (P30926 whole entry)": "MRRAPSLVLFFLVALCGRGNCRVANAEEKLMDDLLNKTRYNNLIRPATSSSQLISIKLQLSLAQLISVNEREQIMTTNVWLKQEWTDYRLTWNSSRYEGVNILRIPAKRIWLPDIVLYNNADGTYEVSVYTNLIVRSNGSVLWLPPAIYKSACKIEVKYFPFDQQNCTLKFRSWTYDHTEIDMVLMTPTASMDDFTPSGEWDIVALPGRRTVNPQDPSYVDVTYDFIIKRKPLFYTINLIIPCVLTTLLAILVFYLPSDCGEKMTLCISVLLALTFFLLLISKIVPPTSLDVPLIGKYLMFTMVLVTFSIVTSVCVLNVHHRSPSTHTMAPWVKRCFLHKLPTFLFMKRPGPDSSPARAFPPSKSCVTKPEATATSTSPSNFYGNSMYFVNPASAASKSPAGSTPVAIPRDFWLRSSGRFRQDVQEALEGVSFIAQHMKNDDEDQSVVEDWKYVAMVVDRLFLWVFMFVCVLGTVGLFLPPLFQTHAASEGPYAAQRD", "sequence (P32297 whole entry)": "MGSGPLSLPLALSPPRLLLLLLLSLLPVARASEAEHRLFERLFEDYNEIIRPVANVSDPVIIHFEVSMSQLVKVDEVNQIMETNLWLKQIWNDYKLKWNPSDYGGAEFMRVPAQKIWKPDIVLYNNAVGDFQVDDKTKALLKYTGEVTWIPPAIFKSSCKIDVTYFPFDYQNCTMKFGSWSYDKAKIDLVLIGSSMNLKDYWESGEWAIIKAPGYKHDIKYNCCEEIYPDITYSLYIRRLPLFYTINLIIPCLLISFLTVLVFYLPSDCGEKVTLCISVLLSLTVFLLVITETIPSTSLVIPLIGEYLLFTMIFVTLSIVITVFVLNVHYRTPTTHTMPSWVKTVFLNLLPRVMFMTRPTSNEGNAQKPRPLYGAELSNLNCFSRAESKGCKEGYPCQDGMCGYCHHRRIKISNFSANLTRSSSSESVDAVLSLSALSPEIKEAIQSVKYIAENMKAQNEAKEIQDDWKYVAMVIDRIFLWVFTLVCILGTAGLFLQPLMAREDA", "experiment": "Antagonist activity at alpha3beta4 nAChR (unknown origin)", "type": "protein-complex assay", "outline": "as §1"}}, "note": "Activity calls are given as the source filed them. No cut-off for these calls is given here. Bridge positions count the residues as written; N and C are the ends. Peptide text beside a SMILES is read from it."}
{"compound": "CC(C)C[C@@H]1NC(=O)[C@H](C(C)C)NC(=O)[C@H](C)NC(=O)[C@@H]2CSSC[C@H](NC(=O)CN)C(=O)N[C@@H](CSSC[C@@H](C(=O)O)NC(=O)[C@H](Cc3ccc(O)cc3)NC1=O)C(=O)N[C@@H](CO)C(=O)N[C@@H]([C@H](C)O)C(=O)N1CCC[C@H]1C(=O)N1CCC[C@H]1C(=O)N2", "values": [{"measurement": "IC50", "setting": "[1]", "value": 265, "unit": "nM"}, {"measurement": "inhibition", "setting": "[2]", "value": 94.4, "unit": "%"}, {"measurement": "Ki", "setting": "[3]", "value": 851, "unit": "nM"}, {"measurement": "Activity", "setting": "[4]", "value": "inactive"}, {"measurement": "IC50", "setting": "[5]", "value": 26, "unit": "nM"}, {"measurement": "IC50", "setting": "[6]", "value": "> 10000", "unit": "nM"}, {"measurement": "IC50", "setting": "[7]", "value": 27.7, "unit": "nM"}, {"measurement": "Ratio IC50", "setting": "HEK293", "value": 10}]}
{"compound": "CC(C)C[C@@H]1NC(=O)[C@H](CCC(=O)O)NC(=O)[C@@H]2CCCN2C(=O)[C@H](Cc2cnc[nH]2)NC(=O)[C@H](CC(N)=O)NC(=O)[C@H](C(C)C)NC(=O)[C@H](CO)NC(=O)[C@@H]2CSSC[C@H](NC(=O)CN)C(=O)N[C@@H](CSSC[C@@H](C(=O)O)NC1=O)C(=O)N[C@@H](CO)C(=O)N[C@@H](Cc1cnc[nH]1)C(=O)N1CCC[C@H]1C(=O)N[C@@H](C)C(=O)N2", "note": "(H-GCCSHPACSVNHPELC-OH; disulfide 2-8, 3-16)", "values": [{"measurement": "IC50", "setting": "[7]", "value": 480, "unit": "nM"}]}
{"compound": "CC[C@H](C)[C@@H]1NC(=O)[C@H](Cc2cnc[nH]2)NC(=O)[C@@H]2CCCN2C(=O)[C@H](CC(N)=O)NC(=O)[C@H](CC(N)=O)NC(=O)[C@H](C(C)C)NC(=O)[C@H](CC(N)=O)NC(=O)[C@@H]2CSSC[C@H](NC(=O)CN)C(=O)N[C@@H](CSSC[C@@H](C(=O)O)NC1=O)C(=O)N[C@@H](CO)C(=O)N[C@@H](Cc1cnc[nH]1)C(=O)N1CCC[C@H]1C(=O)N[C@@H](C)C(=O)N2", "note": "(H-GCCSHPACNVNNPHIC-OH; disulfide 2-8, 3-16)", "values": [{"measurement": "IC50", "setting": "[8]", "value": 97, "unit": "nM"}]}
{"compound": "C[C@@H]1NC(=O)[C@H](Cc2ccccc2)NC(=O)[C@@H]2CSSC[C@H](NC(=O)CN)C(=O)N[C@@H](CSSC[C@@H](C(=O)O)NC(=O)[C@H](CC(=O)O)NC(=O)[C@@H]3CCCN3C(=O)[C@H](CC(N)=O)NC(=O)[C@H]([C@@H](C)O)NC1=O)C(=O)N[C@@H](CO)C(=O)N[C@@H](Cc1ccc(O)cc1)C(=O)N1CCC[C@H]1C(=O)N1CCC[C@H]1C(=O)N2", "values": [{"measurement": "IC50", "setting": "[7]", "value": 770, "unit": "nM"}]}
